Reference: ChEMBL document CHEMBL3352743, “Chemically accessible hsp90 inhibitor that does not induce a heat shock response” (ACS Med Chem Lett, 2014)
Values after ≈ are worked out from the molar mass of the structure shown. Active and inactive are the calls of the source. No cut-off for these calls is given here. Peptide text beside a SMILES is read from it.

Key:
[1] = biological target: Heat shock protein HSP 90-beta (Homo sapiens) (UniProt P08238); experiment: Binding affinity to HSP90 in human HCT116 cells by coomassie blue staining and Western blotting based pull down assay; type: cell-based; conditions: HCT-116
Heat shock protein HSP 90-beta (Homo sapiens), sequence (P08238 whole entry): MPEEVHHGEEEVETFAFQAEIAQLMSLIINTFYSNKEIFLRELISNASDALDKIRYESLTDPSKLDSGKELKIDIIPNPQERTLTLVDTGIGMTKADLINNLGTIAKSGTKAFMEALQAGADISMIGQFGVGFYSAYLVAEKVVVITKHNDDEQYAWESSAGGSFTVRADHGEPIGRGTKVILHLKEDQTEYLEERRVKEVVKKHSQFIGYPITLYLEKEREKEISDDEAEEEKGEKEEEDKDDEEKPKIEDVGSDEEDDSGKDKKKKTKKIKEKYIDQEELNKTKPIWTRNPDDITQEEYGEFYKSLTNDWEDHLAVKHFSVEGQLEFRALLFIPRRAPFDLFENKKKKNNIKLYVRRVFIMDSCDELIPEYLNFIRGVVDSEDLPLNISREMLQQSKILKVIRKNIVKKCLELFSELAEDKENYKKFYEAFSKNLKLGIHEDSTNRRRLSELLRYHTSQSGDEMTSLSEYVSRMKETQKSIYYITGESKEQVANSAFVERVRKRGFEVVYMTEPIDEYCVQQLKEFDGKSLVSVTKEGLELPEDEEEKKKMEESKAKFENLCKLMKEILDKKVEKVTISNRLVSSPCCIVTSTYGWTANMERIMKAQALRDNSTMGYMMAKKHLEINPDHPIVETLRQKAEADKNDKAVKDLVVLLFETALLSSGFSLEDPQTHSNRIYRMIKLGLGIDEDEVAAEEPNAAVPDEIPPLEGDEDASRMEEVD
How it was run: (§1)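 Biotin-tagged analogue (0.1 mg) incubated in HCT-116 or MiaPaCa-2 cell lysate, then recovered on NeutrAvidin beads. Bound proteins eluted in sample buffer, visualized by Coomassie stain or Western blot, and identified by nano-LC/MS/MS. Image representative of 3 independent assays.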

[2] = biological target: Heat shock protein HSP 90-beta (Homo sapiens) (UniProt P08238); experiment: Binding affinity to HSP90 in human MIAPaCa2 cells by coomassie blue staining and Western blotting based pull down assay; type: cell-based; conditions: MIA PaCa-2; how it was run: as §1
[3] = Cytotoxicity against human HCT116 cells after 72 hrs by CCK8 assay; type: functional, cell-based; conditions: HCT-116, 72 h
[4] = Cytotoxicity against human MIAPaCa2 cells after 72 hrs by CCK8 assay; type: functional, cell-based; conditions: MIA PaCa-2, 72 h
[5] = Solubility in 80% EtOH/20% water; type: physicochemical; conditions: 80% EtOH/20% water; read-out: solubility
[6] = biological target: Heat shock protein HSP 90-beta (Oryctolagus cuniculus) (UniProt P30947); experiment: Inhibition of HSP90 in rabbit reticulocyte lysates at 5 uM pre-incubated for 2 hrs by firefly luciferase protein re-folding assay
Heat shock protein HSP 90-beta (Oryctolagus cuniculus), sequence (P30947 whole entry): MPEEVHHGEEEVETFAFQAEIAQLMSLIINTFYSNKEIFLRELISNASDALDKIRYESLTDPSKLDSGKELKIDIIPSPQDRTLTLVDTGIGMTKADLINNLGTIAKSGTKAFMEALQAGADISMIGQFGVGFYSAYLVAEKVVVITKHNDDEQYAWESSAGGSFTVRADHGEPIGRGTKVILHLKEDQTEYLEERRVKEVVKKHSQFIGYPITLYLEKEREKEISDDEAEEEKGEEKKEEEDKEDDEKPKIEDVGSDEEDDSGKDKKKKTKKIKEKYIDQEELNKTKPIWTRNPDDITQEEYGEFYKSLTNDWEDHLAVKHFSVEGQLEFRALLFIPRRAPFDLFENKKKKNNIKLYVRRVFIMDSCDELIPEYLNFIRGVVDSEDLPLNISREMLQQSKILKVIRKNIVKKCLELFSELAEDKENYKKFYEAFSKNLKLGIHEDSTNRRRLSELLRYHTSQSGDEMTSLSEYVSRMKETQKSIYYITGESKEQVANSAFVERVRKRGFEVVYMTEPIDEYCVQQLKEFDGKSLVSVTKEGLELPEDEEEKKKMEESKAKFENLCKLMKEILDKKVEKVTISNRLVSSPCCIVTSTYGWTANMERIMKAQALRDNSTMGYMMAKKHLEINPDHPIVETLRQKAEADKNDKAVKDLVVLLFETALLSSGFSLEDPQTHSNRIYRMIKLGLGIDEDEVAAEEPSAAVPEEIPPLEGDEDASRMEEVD

SMILES	Activity [1]	Activity [2]	IC50 [3]	IC50 [4]	solubility [5]	inhibition [6]
CC(C)C[C@H]1NC(=O)[C@@H](Cc2cscn2)NC(=O)[C@@H](C(c2ccccc2)c2ccccc2)NC(=O)[C@H](CCCCNC(=O)CCOCCOCCOCCOCCNC(=O)CCCC[C@@H]2SC[C@@H]3NC(=O)N[C@@H]32)NC(=O)[C@H](C(C)C)N(C)C1=O	Active	Active	–	–	–	–
CC(C)C[C@@H]1NC(=O)[C@H](C(C)C)N(C)C(=O)[C@@H](CC(C)C)NC(=O)[C@@H](Cc2ccccn2)NC(=O)[C@@H](C(c2ccccc2)c2ccccc2)NC1=O	–	–	18.1 µM	23.6 µM	–	–
COc1ccc(C[C@H]2NC(=O)[C@@H](C(c3ccccc3)c3ccccc3)NC(=O)[C@H](CC(C)C)NC(=O)[C@H](C(C)C)N(C)C(=O)[C@@H](CC(C)C)NC2=O)cc1	–	–	5.1 µM	4.4 µM	1500 µg/mL (≈ 2.03 mM)	–
CC(C)C[C@@H]1NC(=O)[C@H](C(C)C)N(C)C(=O)[C@@H](CC(C)C)NC(=O)[C@@H](Cc2ccccc2)NC(=O)[C@@H]([C@H](OCc2ccccc2)c2ccccc2)NC1=O (HELM PEPTIDE1{L.[O=C([C@H](N[*:1])[C@H](OCc1ccccc1)c1ccccc1)[*:2]].[dF].[dL].[meV]}$PEPTIDE1,PEPTIDE1,1:R1-5:R2$$$V2.0)	–	–	7.4 µM	7.8 µM	5200 µg/mL (≈ 7.03 mM)	25%
CC(C)C[C@@H]1NC(=O)[C@H](C(C)C)N(C)C(=O)[C@@H](CC(C)C)NC(=O)[C@@H](Cc2ccncc2)NC(=O)[C@@H](C(c2ccccc2)c2ccccc2)NC1=O	–	–	15.7 µM	18.5 µM	–	–
